Assay results pooled from the literature.
Lines come from different studies, so protocols differ.
RET M918T: Proto-oncogene tyrosine-protein kinase receptor Ret (RET, Homo sapiens, UniProt P07949, M918T)
RET: Proto-oncogene tyrosine-protein kinase receptor Ret (RET, Homo sapiens, UniProt P07949)
RET V804M: Proto-oncogene tyrosine-protein kinase receptor Ret (RET, Homo sapiens, UniProt P07949, V804M)
RET V804L: Proto-oncogene tyrosine-protein kinase receptor Ret (RET, Homo sapiens, UniProt P07949, V804L)

Compound	target	effect on	method	tested at	remaining binding [%]
O=C(c1ccc(Nc2ncc(Cl)c(-c3cc4ccccc4s3)n2)cc1)N1CCC(N2CCCC2)CC1	RET M918T	binding	competition with immobilised ligand	1 µM	13
c1cncc(-c2cccc(Nc3nccc(NC4CCCCC4)n3)c2)c1	RET	binding	competition with immobilised ligand	10 µM	14
CN(C(=O)c1ccccc1)c1cc(N(C)c2ccc3c(c2)CCc2ccc(C(=O)NCCN4CCOCC4)cc2C3=O)ccc1F	RET	cell-free assay	competition with immobilised ligand	1 µM	95
O=C(NCCCN1CCOCC1)c1ccc(Nc2ncc(Cl)c(-c3ccc(Cl)s3)n2)cc1	RET	binding	competition with immobilised ligand	1 µM	24
CNC(=O)[C@@H]1CC[C@@H](n2c(-c3ccc4cnccc4c3)nc3ccc(C(=O)NCc4cccc(C(N)=O)c4)cc32)C1	RET	binding	competition with immobilised ligand	1 µM	96
O=C(O)c1cc(-c2ccc(C3CCNCC3)cc2)c2ccc(-c3ccc(C(F)(F)F)cc3)cc2c1	RET V804M	cell-free assay	competition with immobilised ligand	1 µM	100
COc1cnc(Nc2cccc(S(N)(=O)=O)c2)nc1N1CCN(c2ccccc2)C(=O)C1	RET V804M	binding	competition with immobilised ligand	1 µM	77
Cc1cnn2ncc(-c3ccnc(N(C)C)n3)c2c1	RET M918T	binding	–	1 µM	100
CCN1CCN(Cc2ccc(C(=O)Nc3ccc(C)c(Oc4ccc5c(c4)CC(=O)N5)c3)cc2C(F)(F)F)CC1	RET M918T	binding	competition with immobilised ligand	1 µM	40
O=C(c1ccc(Nc2ncc(Cl)c(-c3ccc(Cl)s3)n2)cc1)N1CCC(N2CCCC2)CC1	RET V804L	binding	competition with immobilised ligand	1 µM	10
CNC(=O)Nc1ccc2c(c1)CC[C@@]21OC(=O)N(CC(=O)N(Cc2ccc(F)cc2)[C@@H](C)C(F)(F)F)C1=O	RET V804M	cell-free assay	competition with immobilised ligand	1 µM	98
N[C@@H]1CCN(c2nccc(-c3cnn4ncccc34)n2)C1	RET V804L	binding	–	1 µM	94
Cn1nc(C(F)(F)F)cc1-c1cnc(N2CCc3cc(S(=O)(=O)Nc4c(F)cc(Cl)cc4F)cc(N4CCCC4=O)c32)nc1	RET V804M	cell-free assay	competition with immobilised ligand	1 µM	98
CC1CCCN1c1nccc(-c2cnn3ncccc23)n1 (centres unmarked)	RET V804M	binding	–	1 µM	100
Nc1ncc2c(n1)-c1c([nH]c3ccc(C#CC4CC4)cc13)CCCC2	RET V804M	binding	competition with immobilised ligand	1 µM	100
O=C(NCC1CCOCC1)c1n[nH]cc1NC(=O)c1c(F)cccc1F	RET	binding	competition with immobilised ligand	1 µM	98
O=C(NCCCN1CCOCC1)c1ccc(Nc2nccc(-c3cc4ccccc4s3)n2)cc1	RET	binding	competition with immobilised ligand	1 µM	55
CO[C@@H](C)c1c(Nc2ccc([C@@H](N(C)C(=O)C3CCS(=O)(=O)CC3)C(F)(F)F)cc2)cnc2cc(Cl)nn12	RET	cell-free assay	competition with immobilised ligand	1 µM	91

Compound	target	effect on	method	tested at	remaining binding [%]
CN1CCN(c2ccc(Nc3nccc(-c4ccccc4)n3)cc2C(F)(F)F)CC1	RET V804L	binding	–	10 µM	40
F[C@@H]1CCN(c2nccc(-c3cnn4ncccc34)n2)C1	RET	binding	–	1 µM	92
O=C(c1ccc(Nc2nccc(-c3cc4ccccc4s3)n2)cc1)N1CCC(N2CCCC2)CC1	RET M918T	binding	competition with immobilised ligand	1 µM	83
CC(C)CC(=O)N1CCc2nc(-c3ccc(Br)cc3)nc(N(C)Cc3ccccc3)c2C1	RET	cell-free assay	competition with immobilised ligand	0.1 µM	68
COc1ncc2cc3ccccc3nc2c1C#N	RET V804L	cell-free assay	competition with immobilised ligand	5 µM	94
Cc1cnc(Nc2ccc(C(=O)N3CCC(N4CCCC4)CC3)cc2)nc1-c1cc2ccccc2s1	RET V804L	binding	competition with immobilised ligand	1 µM	11
O=C(N1CCS(=O)(=O)CC1)N1C[C@H](c2ccc(OC(F)(F)F)cc2)C[C@H](c2nc(C3CC3)no2)C1	RET M918T	cell-free assay	competition with immobilised ligand	1 µM	92
C[C@@H]1CN(c2ccc3ncc(-c4ccc5[nH]nc(C6CC6)c5c4)n3n2)C[C@H](C)O1	RET	binding	competition with immobilised ligand	0.5 µM	61
CN(c1nccc(-c2cnn3ncccc23)n1)C1CC1	RET V804L	binding	–	1 µM	100
C=CC(=O)N1CCC(C(=O)NCC(=O)N2CCN(c3nc(-c4cnc(N)nc4C(F)F)nc(N4CCOCC4)n3)CC2)CC1	RET V804L	binding	competition with immobilised ligand	1 µM	100
C[C@H]1CCN(c2nccc(-c3cnn4ncccc34)n2)C1	RET	binding	–	1 µM	97
C[C@@H](c1ccc(-n2cnc3c(N)ncnc32)cc1)N1CCc2nn(C)c(Cc3ccccc3)c2C1=O	RET	binding	competition with immobilised ligand	0.1 µM	81
COc1cnc(Nc2cccc(S(N)(=O)=O)c2)nc1N1CCN(c2ccccc2)CC1	RET	binding	competition with immobilised ligand	1 µM	64
O=C(Nc1cnc(Oc2ccc(F)cc2)nc1)N1CCc2ncccc2[C@@H]1c1ccc(F)cc1	RET M918T	cell-free assay	competition with immobilised ligand	1 µM	95
CN(C)c1nccc(-c2cnn3ncccc23)n1	RET	binding	–	1 µM	91
O=C(Nc1c[nH]nc1C(=O)NC1CCNCC1)c1cc(F)cc(F)c1	RET M918T	binding	competition with immobilised ligand	1 µM	100
CN1CCN(c2ccc(Nc3nccc(-c4cccc([N+](=O)[O-])c4)n3)cc2C(F)(F)F)CC1	RET M918T	binding	–	10 µM	34
